Measured values: the M2OR odorant receptor database

Columns and labels:
Details in all cases: stereoisomer not certain
UniProt Q8VGC6 = target: T1, UniProt Q8VGC6
T1 sequence (whole entry): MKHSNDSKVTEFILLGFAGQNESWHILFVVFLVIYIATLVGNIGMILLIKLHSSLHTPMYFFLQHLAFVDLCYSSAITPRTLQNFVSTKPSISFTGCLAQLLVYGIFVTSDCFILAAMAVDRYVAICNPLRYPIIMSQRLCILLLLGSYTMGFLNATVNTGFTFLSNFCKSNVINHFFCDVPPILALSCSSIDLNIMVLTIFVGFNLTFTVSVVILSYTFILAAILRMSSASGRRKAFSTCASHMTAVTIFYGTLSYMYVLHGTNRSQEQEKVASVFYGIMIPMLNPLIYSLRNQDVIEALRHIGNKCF
How it was run: (§1)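 Each entry records the cell line, G-protein, co-transfected protein and tags used. Methods varied with the source, often transient luciferase assays in mammalian cell lines. A receptor–molecule pair is called responsive (active) if the original authors judged its signal statistically different from baseline and non-responsive (inactive) otherwise.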

UniProt Q8VGJ3 = target: T2, UniProt Q8VGJ3
T2 sequence (whole entry): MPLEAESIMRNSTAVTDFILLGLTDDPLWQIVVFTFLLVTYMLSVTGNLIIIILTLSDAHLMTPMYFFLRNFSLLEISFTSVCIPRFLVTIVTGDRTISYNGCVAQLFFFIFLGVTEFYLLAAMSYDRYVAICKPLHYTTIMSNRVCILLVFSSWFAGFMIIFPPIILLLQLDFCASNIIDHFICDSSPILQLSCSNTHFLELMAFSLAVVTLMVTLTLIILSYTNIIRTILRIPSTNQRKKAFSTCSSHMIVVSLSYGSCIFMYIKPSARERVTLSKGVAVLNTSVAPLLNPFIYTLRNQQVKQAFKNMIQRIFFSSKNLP
How it was run: as §1

UniProt Q8VGL0 = target: T3, UniProt Q8VGL0
T3 sequence (whole entry): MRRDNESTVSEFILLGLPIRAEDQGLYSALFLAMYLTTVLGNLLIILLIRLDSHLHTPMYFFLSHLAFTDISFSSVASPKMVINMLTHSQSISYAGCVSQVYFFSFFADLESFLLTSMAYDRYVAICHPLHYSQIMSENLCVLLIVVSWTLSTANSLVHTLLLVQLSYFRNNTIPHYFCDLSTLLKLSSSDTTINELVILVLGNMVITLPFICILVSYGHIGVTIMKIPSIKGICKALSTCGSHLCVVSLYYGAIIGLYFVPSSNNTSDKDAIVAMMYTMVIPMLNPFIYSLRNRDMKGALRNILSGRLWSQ
How it was run: as §1

UniProt Q8VGU3 = target: T4, UniProt Q8VGU3
T4 sequence (whole entry): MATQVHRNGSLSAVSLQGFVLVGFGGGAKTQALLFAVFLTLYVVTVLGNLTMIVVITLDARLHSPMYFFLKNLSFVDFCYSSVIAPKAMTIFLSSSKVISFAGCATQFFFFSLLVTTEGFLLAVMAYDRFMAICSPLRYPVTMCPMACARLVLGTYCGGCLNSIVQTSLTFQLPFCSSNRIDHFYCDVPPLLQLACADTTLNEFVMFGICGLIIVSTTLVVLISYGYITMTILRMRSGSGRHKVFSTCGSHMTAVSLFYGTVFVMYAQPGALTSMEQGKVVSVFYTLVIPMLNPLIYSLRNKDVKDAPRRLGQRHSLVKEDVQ
How it was run: as §1

UniProt Q8VGV7 = target: T5, UniProt Q8VGV7
T5 sequence (whole entry): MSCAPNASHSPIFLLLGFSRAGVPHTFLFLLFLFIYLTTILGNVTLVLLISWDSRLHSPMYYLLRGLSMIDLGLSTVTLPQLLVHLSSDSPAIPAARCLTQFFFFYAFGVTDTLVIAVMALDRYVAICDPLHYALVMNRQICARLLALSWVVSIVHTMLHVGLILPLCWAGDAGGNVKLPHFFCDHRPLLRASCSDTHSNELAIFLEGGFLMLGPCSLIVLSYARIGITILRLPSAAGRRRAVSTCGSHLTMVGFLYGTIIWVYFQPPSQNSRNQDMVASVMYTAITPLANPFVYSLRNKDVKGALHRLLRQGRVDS
How it was run: as §1

UniProt Q8VGX3 = target: T6, UniProt Q8VGX3
T6 sequence (whole entry): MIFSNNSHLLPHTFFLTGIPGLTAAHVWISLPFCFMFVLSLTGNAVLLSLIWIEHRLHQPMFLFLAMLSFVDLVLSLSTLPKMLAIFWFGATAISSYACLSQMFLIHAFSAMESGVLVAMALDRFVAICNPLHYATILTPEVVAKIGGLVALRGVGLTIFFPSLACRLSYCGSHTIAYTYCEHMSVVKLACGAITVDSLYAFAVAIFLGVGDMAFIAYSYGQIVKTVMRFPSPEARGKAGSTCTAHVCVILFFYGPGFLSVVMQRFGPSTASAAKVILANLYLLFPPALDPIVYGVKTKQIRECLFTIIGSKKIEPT
How it was run: as §1

UniProt Q8VGX5 = target: T7, UniProt Q8VGX5
T7 sequence (whole entry): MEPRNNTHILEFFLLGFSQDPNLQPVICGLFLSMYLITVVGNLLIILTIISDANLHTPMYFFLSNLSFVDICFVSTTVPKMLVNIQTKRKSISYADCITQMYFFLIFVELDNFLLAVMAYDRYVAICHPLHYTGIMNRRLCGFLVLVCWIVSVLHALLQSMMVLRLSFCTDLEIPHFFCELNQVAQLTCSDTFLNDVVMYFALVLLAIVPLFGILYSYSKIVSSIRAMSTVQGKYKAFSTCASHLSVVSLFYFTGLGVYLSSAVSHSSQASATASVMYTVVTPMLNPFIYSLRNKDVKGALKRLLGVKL
How it was run: as §1

Row | SMILES | odorant receptor agonist call (UniProt Q8VGC6) | odorant receptor agonist call (UniProt Q8VGJ3) | odorant receptor agonist call (UniProt Q8VGL0) | odorant receptor agonist call (UniProt Q8VGU3) | odorant receptor agonist call (UniProt Q8VGV7) | odorant receptor agonist call (UniProt Q8VGX3) | odorant receptor agonist call (UniProt Q8VGX5)
1 | CC(=O)C1(C)CC2=C(CCCC2(C)C)CC1C (configuration not stated) | inactive | inactive | inactive | inactive | active | inactive | inactive
2 | Cc1occc1SSc1ccoc1C | inactive | inactive | inactive | inactive | inactive | inactive | inactive
3 | Cc1ccc(OC(=O)C(C)C)cc1 | inactive | inactive | inactive | inactive | inactive | inactive | inactive
4 | CCCC(C)C(=O)OCC (configuration not stated) | inactive | inactive | inactive | inactive | inactive | inactive | inactive
5 | c1ccc2ncccc2c1 | inactive | inactive | inactive | inactive | inactive | inactive | active
6 | CC(=O)C=CC1=C(C)CCCC1(C)C | inactive | inactive | inactive | inactive | inactive | inactive | active
7 | CCCCCC=CCCC=O | inactive | inactive | inactive | inactive | inactive | inactive | inactive
8 | C=CC(C)=CCC=C(C)CCC=C(C)C | inactive | inactive | inactive | inactive | inactive | inactive | inactive
9 | CCCCCC(C=O)=Cc1ccccc1 | inactive | inactive | inactive | inactive | inactive | inactive | inactive
10 | C=C(C)C1CCC(C)C(O)C1 (configuration not stated) | inactive | inactive | active | inactive | inactive | inactive | active
11 | CC1CCC(C(C)C)C(=O)C1 (configuration not stated) | inactive | inactive | inactive | inactive | inactive | inactive | inactive
12 | O=C(O)C1CCC1 | inactive | inactive | inactive | inactive | inactive | inactive | inactive
13 | CCC=CCCC=CC=O | inactive | inactive | inactive | inactive | inactive | inactive | inactive
14 | CCCCCCCCCC=CC=O | inactive | inactive | inactive | inactive | inactive | inactive | inactive
15 | C1CCOC1 | inactive | inactive | inactive | inactive | inactive | inactive | inactive
16 | COc1nccnc1C(C)C | inactive | inactive | inactive | inactive | inactive | inactive | inactive
17 | C=C(C)C1CC=C(C)CC1 (configuration not stated) | inactive | inactive | inactive | inactive | inactive | active | inactive
18 | CC(CC=O)CCCC(C)(C)O (configuration not stated) | inactive | inactive | inactive | inactive | inactive | inactive | inactive
19 | C=CC(=O)CCCCC | inactive | inactive | inactive | inactive | inactive | inactive | inactive
20 | CC(=O)OCc1ccc2c(c1)OCO2 | active | inactive | inactive | inactive | inactive | inactive | inactive
21 | Cc1ccc(C(C)C)cc1 | inactive | inactive | inactive | inactive | inactive | inactive | inactive

Row | SMILES | odorant receptor agonist call (UniProt Q8VGC6) | odorant receptor agonist call (UniProt Q8VGJ3) | odorant receptor agonist call (UniProt Q8VGL0) | odorant receptor agonist call (UniProt Q8VGU3) | odorant receptor agonist call (UniProt Q8VGV7) | odorant receptor agonist call (UniProt Q8VGX3) | odorant receptor agonist call (UniProt Q8VGX5)
22 | C=C1C2CCC(C2)C1(C)C (configuration not stated) | inactive | inactive | inactive | inactive | inactive | inactive | inactive
23 | CCc1ccccc1O | inactive | inactive | active | inactive | inactive | inactive | inactive
24 | CCCO | inactive | inactive | inactive | inactive | inactive | inactive | inactive
25 | CC(=O)OC1(C)CCC23CC1C(C)(C)C2CCC3C (configuration not stated) | inactive | inactive | inactive | active | inactive | inactive | inactive
26 | OCCc1ccccc1 | inactive | inactive | inactive | inactive | inactive | inactive | active
27 | Cc1ccccc1OC(=O)C(C)C | inactive | inactive | inactive | inactive | inactive | inactive | inactive
28 | CCCC=O | inactive | inactive | inactive | inactive | inactive | inactive | active
29 | CCc1ccc(O)cc1 | inactive | inactive | inactive | inactive | inactive | inactive | inactive
30 | COc1cnccn1 | inactive | inactive | inactive | inactive | inactive | inactive | inactive
31 | CCC(C)c1nccnc1OC (configuration not stated) | inactive | inactive | inactive | inactive | inactive | inactive | active
32 | C1CCOCC1 | inactive | inactive | inactive | inactive | inactive | inactive | inactive
33 | CCC(C)O (configuration not stated) | inactive | inactive | inactive | inactive | inactive | inactive | inactive
34 | CCOC(=O)C(C)CC (configuration not stated) | inactive | inactive | inactive | inactive | inactive | inactive | inactive
35 | CCCCCC(C)O (configuration not stated) | inactive | inactive | inactive | inactive | inactive | inactive | inactive
36 | O=C(OCc1ccccc1)c1ccccc1O | inactive | inactive | inactive | inactive | inactive | inactive | inactive
37 | CCCCCCCCOC=O | inactive | inactive | inactive | inactive | inactive | inactive | inactive
38 | C=C(CC)CCCC(C)(C)O | inactive | inactive | inactive | inactive | inactive | inactive | inactive
39 | CNc1ccccc1C(=O)OC | inactive | inactive | inactive | inactive | inactive | inactive | active
40 | O=C(O)CCCCCCCCC(=O)O | inactive | inactive | inactive | inactive | inactive | inactive | inactive
41 | CCCCCCC=CC=O | inactive | inactive | inactive | inactive | inactive | inactive | inactive
